A selection: hits, their analogues and other compounds. The true share with any hit is near 3.8%.
FGF22 binding – binders of human FGF22 protein, primary screen, FGF22 synaptogenesis inhibitor project, biophysical, thermal shift, single point. recombinant FGF22 thermal shift, SYPRO orange fluorescence; percent of sucrose octasulfate shift, DMSO zero. hit rate 1.5% among 340,000. Fibroblast growth factor 22 (Homo sapiens), Q9HCT0. activity (Tm shift, normalised), % at 9.99 µM. AID 651658, 2012;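 active = mean Tm shift, scaled 0 neutral to 100 positive control, at about 1.3% or above, every replicate too, limit read from the data; inconclusive = no clear call, values can overlap the other calls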
Target sequence (Q9HCT0 whole entry, looked up): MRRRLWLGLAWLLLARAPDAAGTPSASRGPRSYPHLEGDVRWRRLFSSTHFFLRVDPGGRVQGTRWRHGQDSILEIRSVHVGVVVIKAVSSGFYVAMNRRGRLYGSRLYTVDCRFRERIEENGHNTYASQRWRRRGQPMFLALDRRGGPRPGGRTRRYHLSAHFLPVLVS
SIRT5 block – SIRT5 desuccinylase inhibitors, primary screen, biochemical, fluorescence imaging, single point, set 5; NAD-dependent protein deacylase sirtuin-5, mitochondrial (Homo sapiens), Q9NXA8; Purified SirT5, succinyl-peptide AMC, trypsin-coupled fluorescence; inhibition, % at 15 µM; hit rate 1.1% among 330,000; AID 652115, 2013; in the data active = inhibition above about 15%; inconclusive = no clear call, values can overlap the other calls
Target sequence (Q9NXA8 whole entry, looked up): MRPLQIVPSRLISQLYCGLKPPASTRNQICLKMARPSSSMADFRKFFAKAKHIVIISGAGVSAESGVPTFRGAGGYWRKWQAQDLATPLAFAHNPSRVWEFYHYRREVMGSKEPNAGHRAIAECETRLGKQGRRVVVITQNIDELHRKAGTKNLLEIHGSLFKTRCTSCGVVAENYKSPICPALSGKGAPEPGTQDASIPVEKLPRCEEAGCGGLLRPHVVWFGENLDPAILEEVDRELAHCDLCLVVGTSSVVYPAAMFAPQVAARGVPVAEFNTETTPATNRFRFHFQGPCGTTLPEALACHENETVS
FN deposition inh – inhibitors of fibronectin matrix deposition, primary screen, AH1F cells, Alexa488-fibronectin fluorescence, plate reader. inhibition, % at 12.6 µM. AH1F fibroblasts, overnight. AID 743247, 2014. hit rate 0.086% among 350,000;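 active = mean inhibition across replicates of 30% or more, regardless of how many single replicates reach that level; inconclusive = mean under 30% yet at least half of replicates reach 30%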
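Material – AH1F fibroblast monolayer, labelled fibronectin deposition · Reagent – labelled fibronectin 24 nM · Timing – 1 h adhesion, overnight exposure · Measured by – fluorescence at 485 nm excitation, 525 nm emission · Read-out – inhibition of fibronectin deposition signal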
DENV2 CPE rescue – inhibitors of DENV2 cytopathic effect, primary screen, cell-based, plate reader, single concentration; DENV2-infected cells, cytopathic effect rescue; CPE inhibition, % at 9.99 µM; hit rate 1.7% among 350,000; AID 651640, 2012; in the data active = CPE inhibition above about 20%, passing the limit was not always enough; inconclusive = no clear call, values can overlap the other calls; tested in BHK-21 cells
ARNT TACC3 PPI – disruptors of ARNT/TACC3 protein interaction, primary screen, biochemical, AlphaScreen, single concentration. Transforming acidic coiled-coil-containing protein 3 (Homo sapiens), Q9Y6A5. AlphaScreen His-ARNT PAS-B/GST-TACC3 binding, luminescence; TACC3 fragment carries E629A point mutation. inhibition, % at 9.99 µM. hit rate 0.66% among 390,000;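 active = mean inhibition of replicates at least 50% and at least half of replicates each reaching 50%; inconclusive = half or more replicates reach 50% but mean below 50%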
XiGFP reactiv – activators of inactive X chromosome reactivation, primary screen, imaging, XiGFP fibroblasts, GFP high-content imaging, set 2; XiGFP mouse fibroblasts, % GFP-positive cells imaging, 3 d; cells co-treated with 5-aza-dC sensitizer; scaled so ellipticine positive control = 100%; activation, % at 7.58 µM; hit rate 0.055% among 360,000;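 active = mean normalized replicate activation at least 10% and every replicate at or above 10%; inconclusive = only one of the two criteria met; inactive = mean below 10% and not all replicates reach 10%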
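Material: XiGFP fibroblasts, SV40-immortalized; Buffer or medium: DMEM containing 5-aza-dC; Compound dosing: single point; Times: 3 days compound exposure.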
Of the large screens only hits and unclear results are named; the others gave an inactive call; ! = repeats disagree.

C/C=C/c1ccc([C@H]2[C@@H](CO)N(CC3CCCC3)C23CN(S(=O)(=O)CC)C3)cc1	DENV2 CPE rescue 23 (no result: ARNT TACC3 PPI)
C[C@@H]1CN([C@@H](C)CO)C(=O)c2cccc(NC(=O)CCCCCC(=O)Nc3ccccc3N)c2O[C@H]1CN(C)C(=O)Nc1ccc(F)cc1	DENV2 CPE rescue 48.5 (no result: FN deposition inh, ARNT TACC3 PPI)
COC(=O)[C@H]1[C@H](CO)[C@H]2Cn3c(ccc(-c4ccccc4)c3=O)[C@H]2N1C(=O)CC1CC1	none (no result: FN deposition inh)
CCCCNC(=S)NNC(=O)c1ccc2c(c1)OCO2	DENV2 CPE rescue 142 (no result: SIRT5 block)
Nc1ccc(S(=O)(=O)NNC(=O)C(=O)NNc2ccccn2)cc1	ARNT TACC3 PPI 74 (no result: FGF22 binding, FN deposition inh, DENV2 CPE rescue, XiGFP reactiv)
O=C(NCCN1CCCCC1)c1cccc2c1C(=O)c1ccc(N3CCCC3)cc1S2(=O)=O	none (no result: SIRT5 block)
COc1ccc2c3c(n(C)c2c1)[C@H](CO)N(C)CC31CCN(C(=O)CN2CCOCC2)CC1	DENV2 CPE rescue 53 (no result: ARNT TACC3 PPI)
Cc1noc(C)c1S(=O)(=O)N(C)C[C@H]1Oc2ccc(NC(=O)Cn3cnnn3)cc2CC(=O)N([C@H](C)CO)C[C@H]1C	SIRT5 block 28 (no result: FN deposition inh)
COc1ccc(NC(=O)Nc2ccc3c(c2)C(=O)N([C@H](C)CO)C[C@H](C)[C@H](CN(C)C(=O)CCCN(C)C)OCCCC[C@H](C)O3)cc1	none (no result: FN deposition inh)
CO[C@@H](CN(C)S(=O)(=O)c1ccc(Cl)cc1)[C@H](C)CN([C@H](C)CO)S(=O)(=O)c1cccc(Cl)c1	SIRT5 block 16
O=C(NCCc1c[nH]c2ccccc12)c1cc2sccc2n1Cc1ccccc1	none (no result: FGF22 binding, SIRT5 block, DENV2 CPE rescue, XiGFP reactiv)
C=CCC1[C@H](C)[C@H]2[C@@H]3CC[C@@H](C3)[C@H]2CN1S(=O)(=O)c1ccc(C)cc1 (stereo not given in full)	none
C[C@H](CO)N1C[C@H](C)[C@H](CN(C)C(=O)Nc2ccc(F)cc2)Oc2c(NC(=O)CCCCCC(=O)Nc3ccccc3N)cccc2C1=O	none (no result: FGF22 binding, SIRT5 block, FN deposition inh, ARNT TACC3 PPI)
Cc1cccn2c(=O)c(C=NCCO)c(Nc3ccc(Cl)cc3)nc12	FGF22 binding 43.8 (no result: ARNT TACC3 PPI)
CCC(=O)Nc1ccc2c(c1)OC[C@H](C)N(Cc1ccccc1C(=O)O)C[C@@H](C)[C@H](OC)CN(C)C2=O	none
CC1(OC(=O)c2cccs2)C(=O)C=C2C=C3CCCN3C=C2C1=O (stereo not given)	ARNT TACC3 PPI 8.4 (no result: FGF22 binding, SIRT5 block, FN deposition inh, DENV2 CPE rescue, XiGFP reactiv)
Cc1ccccc1S(=O)(=O)NCC[C@@H]1CC[C@@H](NC(=O)C2CCCC2)[C@@H](CO)O1	none (no result: ARNT TACC3 PPI)
COc1cc([N+](=O)[O-])cc(/C=N/NC(=O)Cn2cncn2)c1O	ARNT TACC3 PPI 61
O=C(C1=C[C@@H](c2ccc3c(c2)OCO3)C[C@@H](OCCCCO)O1)N1CCN(Cc2ccc3c(c2)OCO3)CC1	none
Cc1nnc(SCCOc2ccccc2)s1	FGF22 binding 44.1 (no result: DENV2 CPE rescue)
COc1cccc(S(=O)(=O)Nc2ccc3c(c2)OC[C@@H](C)NC[C@@H](C)[C@H](OC)CN(C)C3=O)c1	none
COC1=C(Br)C(=O)c2nc(C)ccc2C1=O	none (no result: ARNT TACC3 PPI)
CCCCCCCCCCCCOC1OC(CO)C(O)C(O)C1NC(C)=O (stereo not given)	DENV2 CPE rescue 23.3 (no result: SIRT5 block)
CC[n+]1c(-c2ccc(C)cc2)csc1Nc1c(C)n(C)n(-c2ccccc2)c1=O	none
C[C@@H]1CN([C@H](C)CO)S(=O)(=O)c2ccc(C#CC(C)(C)O)cc2O[C@@H]1CN(C)Cc1ccc(-c2ccccc2)cc1	SIRT5 block 20
COc1ccc(NC(=O)N(C)C[C@H]2Oc3c(NC(=O)c4nc5ccccc5s4)cccc3C(=O)N([C@@H](C)CO)C[C@H]2C)cc1	SIRT5 block 20!, DENV2 CPE rescue 32!
COc1ccc(Nc2c(CC(C)C)nc3nc(C)cc(C)n23)cc1	none (no result: SIRT5 block, ARNT TACC3 PPI)
O=C(C[C@H]1C[C@H]2c3cc(NC(=O)C4CCC4)ccc3O[C@H]2[C@H](CO)O1)NCc1ccc(-c2ccccc2)cc1	none
Cc1ccc(S(=O)(=O)N(C)C[C@@H]2OCCCC[C@@H](C)Oc3ccc(NS(=O)(=O)c4ccc(Cl)cc4)cc3C(=O)N([C@H](C)CO)C[C@@H]2C)cc1	DENV2 CPE rescue inconclusive
COc1ccc(S(=O)(=O)N2CCCOC2CNC(=O)C(=O)NCc2ccco2)cc1C (stereo not given)	FGF22 binding 44.1 (no result: DENV2 CPE rescue)
Nc1nc(SCn2nnc3ccccc3c2=O)n[nH]1	FGF22 binding 43.2
C[C@@H]1CN([C@H](C)CO)C(=O)c2cc(NC(=O)C3CC3)ccc2O[C@@H]1CN(C)Cc1ccc2c(c1)OCO2	SIRT5 block 17 (no result: FN deposition inh)
CN(C)CC#Cc1ccc([C@H]2[C@@H](CO)N3CCCCN(C(=O)c4ccc5c(c4)OCO5)C[C@H]23)cc1	DENV2 CPE rescue 22.3 (no result: FN deposition inh)
O=C(CN1CCN(c2cccc(C(F)(F)F)c2)CC1)N(C1CC1)C1CCS(=O)(=O)C1 (stereo not given)	none
O=C(O)c1ccc(COc2ccc([N+](=O)[O-])cc2)o1	SIRT5 block 18.6
Cc1ccc(S(=O)(=O)NC(CC(C)C)C(=O)NCC(c2ccco2)N2CCCCC2)cc1 (stereo not given)	none (no result: FGF22 binding, FN deposition inh, DENV2 CPE rescue, XiGFP reactiv)
C[C@H](CO)N1C[C@H](C)[C@H](CN(C)C(=O)c2ccncc2)Oc2cc(C3=CCCC3)ccc2S1(=O)=O	none (no result: FN deposition inh)
COc1cc(/C=C/C(=O)Nc2cccc(S(=O)(=O)N3CCOCC3)c2)ccc1OCC#N	FGF22 binding 4.1
COc1cc2c(cc1OC)C(c1ccc(Cl)cc1)CC(=O)N2 (stereo not given)	SIRT5 block 17.2
C[C@@H]1CN([C@@H](C)CO)S(=O)(=O)c2ccc(C#Cc3cccnc3)cc2O[C@H]1CN(C)CC1CCCC1	none (no result: FN deposition inh)
CCC(=O)N1[C@@H]2c3ccc(C4=CCCCC4)c(=O)n3C[C@H]1[C@H](CO)[C@H]2C(=O)N[C@H](C)c1ccccc1	DENV2 CPE rescue 93 (no result: FN deposition inh)
CCCNC(=O)COC(=O)c1ccc(S(=O)(=O)N2CCCC2)cc1	FGF22 binding 43.9
O=C(NCc1ccc(F)cc1)[C@@H]1[C@@H](CO)[C@@H]2Cn3c(cccc3=O)[C@@H]2N1CCC(F)(F)F	none (no result: FN deposition inh)
CN(C)C(=O)C[C@@H]1CC[C@@H]2[C@H](COc3ccc(NC(=O)c4ccc(F)cc4)cc3C(=O)N2C)O1	none
CCN1[C@H](C(=O)NC2CCCCC2)[C@@H](CO)[C@@H]2Cn3c(ccc(-c4cccnc4)c3=O)[C@@H]21	none (no result: FN deposition inh)
COC(=O)c1ccccc1NC(=O)Cn1cnc2c1c(=O)n(C)c(=O)n2C	none
